KCNQ1 pot – human KCNQ1 channel potentiation or activation | P51787 | 310,000 tested, 0.35% active | CHO-K1 KCNQ1, thallium flux FluxOR fluorescence; hits give high values | B-score at 10 µM;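 active = fluorescence ratio B-score, a plate-corrected score, at least three library SD, with initial intensity B-score within 5 SD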
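System: CHO-K1 cells stably expressing KCNQ1 / Medium: assay buffer for compound exposure, DMSO matched across wells / Reagent: thallium- and potassium-containing depolarizing buffer / Compound: one concentration, matched DMSO / Incubation: 20 min compound pretreatment at room temperature / Measured by: kinetic FluxOR fluorescence, 10 s baseline plus 110 s post-stimulus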
hERG rescue – hERG (human) protection from proarrhythmic block; Q12809; CHO-hERG, FluxOR thallium flux, dofetilide IC70 present; activation (rescue from dofetilide block), less the hit threshold, % at 10 µM; 310,000 tested, 0.51% active;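 active = activation above the mean of controls blocked by dofetilide plus 5 SD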;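 note: thallium influx through hERG after potassium depolarization seen as dye fluorescence rise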
KCNK9 inh – inhibitors of human KCNK9 two-pore domain potassium channel; 310,000 tested, 1.2% active; HEK293 KCNK9, FluxOR thallium flux fluorescence; hits give low values; Q9NPC2; B-score at 10 µM; AID 488922;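 active = ratio B-score over 3 SD below the library mean, with starting fluorescence within 5 SD of its mean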;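 note: negative B-score means less thallium flux so channel inhibition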
KCNQ1 inh – inhibitors of human KCNQ1 potassium channel; P51787; CHO-K1 KCNQ1, FluxOR thallium flux fluorescence; hits give high values; B-score at 10 µM; 310,000 tested, 1.3% active;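 active = compounds whose thallium flux B-score, printed positive for inhibition, exceeds three library SD while starting fluorescence stays within three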;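 note: channel opened by potassium depolarization with thallium stimulus after 20 min compound exposure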
Kir21 block – Kir2.1 (mouse) channel inhibition | 310,000 tested, 0.85% active | HEK293-Kir2.1, FluxOR thallium flux fluorescence; hits give low values | B-score at 10 µM | P35561;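 active = fluorescence ratio B-score at or below minus 3 SD of library scores, with starting-brightness B-score within 2 SD, cut at about -4.2 in these data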;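 note: channel flux triggered by added potassium and thallium sulfate stimulus; B-score of peak minus minimum fluorescence over baseline after thallium stimulus; more negative B-score means stronger Kir2.1 block with less thallium influx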
Target sequence (P35561 whole entry, looked up): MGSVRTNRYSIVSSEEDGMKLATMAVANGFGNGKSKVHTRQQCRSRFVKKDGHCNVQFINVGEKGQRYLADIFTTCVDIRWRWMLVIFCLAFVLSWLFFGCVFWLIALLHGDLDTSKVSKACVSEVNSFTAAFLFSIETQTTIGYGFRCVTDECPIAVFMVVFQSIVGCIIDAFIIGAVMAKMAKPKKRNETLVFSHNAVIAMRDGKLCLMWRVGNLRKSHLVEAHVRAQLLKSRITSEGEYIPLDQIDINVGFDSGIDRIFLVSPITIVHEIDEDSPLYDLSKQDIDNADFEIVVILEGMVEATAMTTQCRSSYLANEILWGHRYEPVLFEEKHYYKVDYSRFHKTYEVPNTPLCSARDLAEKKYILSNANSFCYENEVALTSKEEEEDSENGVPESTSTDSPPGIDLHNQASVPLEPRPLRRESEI
KCNK3 inh – human KCNK3 channel inhibition, primary screen; O14649; CHO-KCNK3 thallium flux, FluxOR fluorescence; hits give low values; B-score at 10 µM; 340,000 tested, 0.84% active;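 active = B-score under library mean minus 4 SD, starting fluorescence ratio at most library mean plus 5 SD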;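 note: more negative B-score means stronger inhibition of thallium flux through KCNK3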
Starred values were filed as active, the others as inactive; i = inactive; · = not tested or not shown. A selection: hits, their analogues and other compounds. The true share with any hit is near 3.7%.

SMILES | KCNQ1 pot | hERG rescue | KCNK9 inh | KCNQ1 inh | Kir21 block | KCNK3 inh
CCCCN(CCCC)S(=O)(=O)c1ccc2oc(C(=O)N3CCOCC3)c(C)c2c1 | i | -10 | i | i | -4.8* | i
COc1ccc(O)c(C=NCC(C)N=Cc2cc(OC)ccc2O)c1 (configuration not stated) | i | -3 | i | i | 0.9 | i
Cc1cc(/C=C(\C#N)c2nc3ccccc3[nH]2)c(C)n1C | i | -6 | i | i | 0.6 | i
COc1ccc(C(CNC(=O)c2ccc(S(=O)(=O)N3CC(C)CC(C)C3)cc2)N(C)C)cc1 (configuration not stated) | · | · | · | · | · | i
COc1ccc(NC(=O)c2cn(-c3ccccc3)nc2-c2ccncc2)cc1 | i | 25* | i | i | 0.03 | i
CCOC(=O)c1cc(-c2ccccc2)sc1NC(=O)C(C)N1C(=O)c2ccccc2C1=O (configuration not stated) | i | -3 | -8* | i | 0.72 | i
C=C[C@H]1[C@H](OC2OC(CO)C(O)C(O)C2O)OC=C(C(=O)OC)[C@H]1C[C@H]1CC(=O)C[C@H](CC(=O)CCc2ccc(O)cc2)O1 (some centres not stated) | i | -3 | i | i | -0.67 | ·
COc1cccc(OC)c1OC(=O)c1ccccc1 | · | · | · | · | · | i
COc1ccc(NC(C)=O)cc1S(=O)(=O)N(C)Cc1c(C)nn(-c2ccccc2)c1C | · | · | · | · | · | i
Cc1ccccc1N(C(=O)c1snc(C(N)=O)c1N)C(C(=O)NCC1CCCO1)c1ccc(F)cc1 (configuration not stated) | i | -7 | i | i | -3.7 | i
CNc1ccc(/C=C/C(=O)c2ccc3c(c2)OCCO3)cc1[N+](=O)[O-] | i | -2 | i | 10* | 0.22 | i
Cc1ccc(NC(=S)N(CCCN2CCCC2)Cc2cccn2Cc2ccc(Cl)cc2)cc1Cl | i | -12 | i | 7* | 0.5 | i
Cc1ccc2oc(C(=O)N3CCN(CCO)CC3)c(C)c2c1 | 9* | 8.5* | i | i | -0.04 | i
N#Cc1ccccc1Sc1ccccc1C(=O)Nc1ccc2ccccc2c1 | i | -13 | i | i | -0.28 | i
c1ccc(OCCOc2ncnc3ccccc23)cc1 | i | -11 | i | i | -1.5 | i
CC(=O)Nc1ccc(NC(=O)CCCc2ccccc2)cc1 | i | -13 | i | i | 0.44 | i
COc1ccc(/C=C2\SC(N3CCCCC3)=NC2=O)cc1OC | i | -4 | i | i | -0.31 | i
Cc1ccc(-n2c(=O)c3sccc3n(CC(=O)N3CCCC3)c2=O)cc1 | i | -2 | i | i | -0.32 | i
CCOC(=O)c1c(C)c(C(=O)NCCN2CCOCC2)c(C)n1CC | i | -10 | i | i | -1.7 | i
COc1cccc(NC(=O)CNS(=O)(=O)c2ccc(Cl)cc2)c1 | i | -13 | i | i | -4.2* | i
CCCCC(=O)Nc1nnc(SCC(=O)NCC2CCCO2)s1 (configuration not stated) | i | -12 | i | i | 0.54 | i
CCC1CCCCN1C(=O)COc1ccc2c3c(c(=O)oc2c1)CCC3 (configuration not stated) | · | · | · | · | · | i
CCCc1ccc2oc(C(=O)N3CCN(CCC(N)=O)CC3)c(C)c2c1 | i | -5 | i | i | 2.1 | i
CC(=O)Nc1cccc(C(=O)OCC(=O)NNC(=O)c2cccs2)c1 | i | -11 | i | i | 0.95 | i
COc1ccc(N2CCN(C(=O)c3cccc(S(=O)(=O)N4CCc5ccccc54)c3)CC2)cc1 | · | · | · | · | · | i
SMILES | KCNQ1 pot | hERG rescue | KCNK9 inh | KCNQ1 inh | Kir21 block | KCNK3 inh
c1cncc(CNc2nc(-c3cccnc3)nc3ccccc23)c1 | i | -14 | i | i | -1.3 | i
CSC(=S)N/N=C/c1ccc(N(C)C)cc1 | 9* | -11 | i | i | 1.1 | i
CCOC(=O)Nc1c(O)ccc2oc(C)c(-c3ccccc3)c12 | i | -7 | i | i | -15* | i
N#C/C(=C\c1cccs1)C(=O)c1ccccc1Cl | i | -4 | i | i | -7* | i
Cc1ccc(-n2cc(CN3CCN(c4ccccn4)CC3)c(-c3ccc(F)cc3)n2)cc1 | i | -15 | i | 6* | 1.2 | i
COc1cc2c(cc1NC(=S)Nc1cccc(C(F)(F)F)c1)oc1ccccc12 | i | -21 | i | 7* | 1.2 | i
O=C(NC(=S)Nc1ncc(Br)cc1Br)c1ccccc1 | 7* | 1 | i | i | 1.5 | i
CN(C(=O)CSc1ncnc2sc(-c3ccccc3)cc12)C1CCS(=O)(=O)C1 (configuration not stated) | 77* | 49* | i | i | 1.6 | i
COc1ccc(-c2cc(=Nc3ccc(C)cc3)c3ccccc3o2)cc1 | i | -9 | i | i | -6.1* | i
Cc1ccc(-n2cc(CNCCc3cscn3)c(-c3ccc(F)cc3)n2)cc1 | i | -21 | i | i | -2.6 | i
N=c1n(CCN2CCCCC2)c2ccccc2n1CC(O)c1cccc(Br)c1 (configuration not stated) | i | -10 | i | i | -6.8* | i
CC1(c2nnc(-c3cccc(Cl)c3)o2)CC(c2cccc([N+](=O)[O-])c2)=NO1 (configuration not stated) | i | -19 | i | i | -1.3 | i
O=C(Nc1nnc(-c2ccc3c(c2)CCCC3)o1)c1ccccc1Cl | 12* | -3 | i | i | 0.37 | i
COc1ccccc1CNS(=O)(=O)c1ccc(Br)s1 | i | -8 | i | i | -5* | i
CC(=O)Oc1cc(C)cc2oc(=O)cc(-c3ccccc3)c12 | i | -7 | i | i | 0 | i
CN(CC(=O)Nc1ccccc1C(=O)NC1CC1)Cc1ccccc1F | · | · | · | · | · | i
COc1ccc(OCC(=O)Nc2ccc3c(c2)nc(CCN2CCN(C)CC2)n3C)cc1 | i | -7 | i | i | 0.76 | i
COc1ccc(/C=N\NC(=O)c2ccc(=O)[nH]n2)cc1O | i | -5 | i | i | -0.41 | i
C[C@H](NS(=O)(=O)OCC(Cl)(Cl)Cl)C1CC1c1ccccc1 (some centres not stated) | i | -10 | i | 6* | 1.1 | i
Cc1cc(C(=O)OC(C(=O)Nc2cccc(C(F)(F)F)c2)c2ccccc2)c(C)o1 (configuration not stated) | i | -5 | i | 9* | 1.6 | i
Cc1nc2c(Br)c(C)nn2c2c1CCC2 | i | -10 | i | i | 2 | i
